The results in this text go back to ChEMBL document CHEMBL1153011, “Mechanism of unusual formation of 3-(5-phenyl-3H-[1,2,4]dithiazol-3-yl)chromen-4-ones and 4-oxo-4H-chromene-3-carbothioic acid N-phenylamides and their antimicrobial evaluation” (2009).

≈ marks a conversion by molar mass, not a printed value. Calls of active or inactive are those of the source.

The test system of one test is Aspergillus niger. The experiment in a line: Antifungal activity against Aspergillus niger MTCC 281 after 24 to 72 hrs by broth dilution method. In kind it is functional. The method in brief: (§1)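 Fungi grown at 25 °C on Sabouraud dextrose agar. Compounds dissolved in DMSO (1/10) and tested at several concentrations in Sabouraud dextrose broth in tubes. Conidial suspension at final 1 × 10^5 CFU/ml, with growth and sterility control tubes. […] DMSO negative control; fluconazole positive control.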
Background: Broth dilution looks for growth in wells or tubes with falling amounts of substance.

For the next test, the system named is Geotrichum candidum. The experiment in a line: Antifungal activity against Geotrichum candidum MTCC 3993 after 24 to 72 hrs by broth dilution method. In kind it is functional. The method in brief:
as §1

The next test concerns Candida albicans. The experiment in a line: Antifungal activity against Candida albicans MTCC 227 after 24 to 72 hrs by broth dilution method. In kind it is functional. The gist of the method:
as §1

Another test has as its system Candida tropicalis. Briefly: Antifungal activity against Candida tropicalis MTCC 230 after 24 to 72 hrs by broth dilution method. Type of test: functional. The gist of the method:
as §1

The subject of test [1] is Escherichia coli. The experiment in a line: Antibacterial activity against Escherichia coli MTCC 119 at 2.5 x 10^-5 ug/ml after 24 hrs by disk diffusion assay. Type of test: functional. As to conditions: MTCC 119, 24 h, read-out: GI. The method in brief: (§2)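 Disk diffusion. 100 µl of 4-h nutrient-broth cultures spread on Mueller Hinton agar. Compounds in DMSO (1/10) applied to 8 mm paper disks. After 24 h at 37 °C, growth-inhibition zone diameter measured. DMSO negative control; chloramphenicol and ciprofloxacin positive controls.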
(In general: In agar diffusion tests the substance spreads into inoculated agar from a disc or well.)

Test [2] relates to Escherichia coli. The experiment in a line: Antibacterial activity against Escherichia coli MTCC 119 at 5 x 10^-5 ug/ml after 24 hrs by disk diffusion assay. Type of test: functional. Conditions: MTCC 119, 24 h, read-out: GI. The gist of the method:
as §2

The subject of test [3] is Escherichia coli. Briefly: Antibacterial activity against Escherichia coli MTCC 119 at 1 x 10^-4 ug/ml after 24 hrs by disk diffusion assay. In kind it is functional. As to conditions: MTCC 119, 24 h, read-out: GI. The method in brief: as §2
Test [4] concerns Shigella flexneri. The experiment in a line: Antibacterial activity against Shigella flexneri MTCC 1457 at 2.5 x 10^-5 ug/ml after 24 hrs by disk diffusion assay. Type of test: functional. As to conditions: MTCC 1457, 24 h, read-out: GI. The gist of the method: as §2
The subject of test [5] is Shigella flexneri. Briefly: Antibacterial activity against Shigella flexneri MTCC 1457 at 5 x 10^-5 ug/ml after 24 hrs by disk diffusion assay. In kind it is functional. As to conditions: MTCC 1457, 24 h, read-out: GI. The gist of the method: as §2
In test [6] the test system is Shigella flexneri. The experiment in a line: Antibacterial activity against Shigella flexneri MTCC 1457 at 1 x 10^-4 ug/ml after 24 hrs by disk diffusion assay. As to conditions: MTCC 1457, 24 h, read-out: GI. In kind it is functional. The method in brief: as §2
Test [7] concerns Pseudomonas aeruginosa. Briefly: Antibacterial activity against Pseudomonas aeruginosa MTCC 741 at 2.5 x 10^-5 ug/ml after 24 hrs by disk diffusion assay. In kind it is functional, organism-based. The gist of the method: as §2
Test [8] deals with Pseudomonas aeruginosa. Briefly: Antibacterial activity against Pseudomonas aeruginosa MTCC 741 at 5 x 10^-5 ug/ml after 24 hrs by disk diffusion assay. In kind it is functional, organism-based. The gist of the method:
as §2

Test [9] relates to Pseudomonas aeruginosa. The experiment in a line: Antibacterial activity against Pseudomonas aeruginosa MTCC 741 at 1 x 10^-4 ug/ml after 24 hrs by disk diffusion assay. In kind it is functional, organism-based. The method in brief: as §2
Test [10] deals with Staphylococcus aureus. Briefly: Antibacterial activity against Staphylococcus aureus MTCC 740 at 2.5 x 10^-5 ug/ml after 24 hrs by disk diffusion assay. In kind it is functional. Conditions: MTCC 740, 24 h, read-out: GI. The method in brief: as §2
Test [11] relates to Staphylococcus aureus. The experiment in a line: Antibacterial activity against Staphylococcus aureus MTCC 740 at 5 x 10^-5 ug/ml after 24 hrs by disk diffusion assay. In kind it is functional. Conditions: MTCC 740, 24 h, read-out: GI. The method in brief: as §2
Test [12] has as its system Staphylococcus aureus. Briefly: Antibacterial activity against Staphylococcus aureus MTCC 740 at 1 x 10^-4 ug/ml after 24 hrs by disk diffusion assay. Conditions: MTCC 740, 24 h, read-out: GI. Type of test: functional. The gist of the method: as §2
Test [13] concerns Escherichia coli. Briefly: Antibacterial activity against Escherichia coli MTCC 119 after overnight incubation by broth dilution method. In kind it is functional. The gist of the method: (§3)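 Bacteria grown at 37 °C on nutrient agar. Compounds dissolved in DMSO (1/10) and tested in twofold serial dilutions in Mueller Hinton broth in tubes. Inoculum was a McFarland-standardized suspension, final 5 × 10^5 CFU/ml, with growth and sterility control tubes. Incubation overnight at 37 °C. MIC read by OD600 as the lowest concentration with no turbidity. DMSO negative control; chloramphenicol and ciprofloxacin positive controls.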

Test [14] concerns Shigella flexneri. The experiment in a line: Antibacterial activity against Shigella flexneri MTCC 1457 after overnight incubation by broth dilution method. In kind it is functional. The gist of the method:
as §3

The subject of test [15] is Pseudomonas aeruginosa. Briefly: Antibacterial activity against Pseudomonas aeruginosa MTCC 741 after overnight incubation by broth dilution method. In kind it is functional. The gist of the method: as §3
The test system of test [16] is Staphylococcus aureus. The experiment in a line: Antibacterial activity against Staphylococcus aureus MTCC 740 after overnight incubation by broth dilution method. In kind it is functional. The gist of the method:
as §3

With `O=c1c(C2N=C(c3ccccc3)SS2)coc2ccc(Cl)cc12` (stereo not given), the MIC in the test on Aspergillus niger was 125 µg/mL (≈ 347 µM); in the test with Geotrichum candidum it was 30 µg/mL (≈ 83.4 µM); against Candida albicans, 28 µg/mL (≈ 77.8 µM); in the test with Candida tropicalis it was 28 µg/mL (≈ 77.8 µM); against Escherichia coli [13], 100 µg/mL (≈ 278 µM); in the test with Shigella flexneri [14] it was 90 µg/mL (≈ 250 µM). Inhibition of growth in the test on Staphylococcus aureus [16] (MIC) required 98 µg/mL (≈ 272 µM). Also, the results for the inhibition of growth at 25 pg/mL in the test with Escherichia coli [1], with Shigella flexneri [4] and with Staphylococcus aureus [10] were 22%, 27.3% and 26.4%, respectively. In addition, the inhibition of growth at 50 pg/mL in the test with Escherichia coli [2] was determined as 49.6%; in the test with Shigella flexneri [5], 55.8%; in the test on Staphylococcus aureus [11] it was 51.5%. Moreover, the inhibition of growth at 0.0001 µg/mL in the test on Escherichia coli [3], in the test on Shigella flexneri [6] and with Staphylococcus aureus [12] was 100% in each case. Moreover, the “growth inhibition (GI)” value in the test with Pseudomonas aeruginosa [7], with Pseudomonas aeruginosa [8] and in the test on Pseudomonas aeruginosa [9] was “inactive” each time. Moreover, in the test on Pseudomonas aeruginosa [15], the MIC entry was “inactive”.

As usually defined, the MIC is the smallest concentration in the dilution series that meets the test's criterion for growth inhibition.
